# Reference: ChEMBL document CHEMBL1132224, “Synthesis and in vitro multidrug resistance modulating activity of a series of dihydrobenzopyrans and tetrahydroquinolines” (J Med Chem, 1999)
# Key:
# [1] = Partition coefficient (logP); format: physicochemical; conditions: octanol/water
# Method in brief: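 Computed, not measured: fragmentation method of Ghose et al. on a topological basis. Structures built and minimized with the MM2 force field. Conformation-independent log P values.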
# CCRF-CEM = test: The compound was tested for inhibition of P-glycoprotein mediated daunomycin efflux in multidrug resistant CCRF-CEM vcr1000 cells.; format: functional, cell-based; conditions: Homo sapiens
# Method in brief: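 Vincristine-selected CCRF-CEM vcr1000 T-lymphoblasts grown in RPMI1640 with 10% FCS, selecting agent removed at least 1 week before use. Cells at 1 × 10^6/mL preloaded with 3.2 µM daunomycin (final) for 30 min at 37 °C, pelleted, then resuspended in 37 °C medium with modulator (eight concentrations, 1:2.5 dilutions, 3 nM–500 µM range). Samples taken at 0, 60, 120, 180 and 240 s into ice-cold stop medium containing verapamil (10 µg/mL final). An exponential fit gives the first-order rate constant (Vmax/Km) as the slope at time zero. Efflux in parental CCRF-CEM cells, set to equal initial fluorescence, is subtracted as passive diffusion. EC50 comes from Vmax/Km versus concentration, as mean ± SD of at least three independent experiments.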
# [2] = Lipophilicity (log kw value) was determined; format: physicochemical; conditions: reversed-phase HPLC, methanol/buffer pH 7.4
# Method in brief: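 Reversed-phase HPLC on an RP-8 column (5 µm), eluent methanol/aqueous phase adjusted to pH 7.4 with 1/60 M Soerensen buffer, detection at 254 nm. log k′ measured at 70%, 60% and 50% methanol, then extrapolated to 0% methanol by linear regression to give log kw.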
logP [1],EC50 (CCRF-CEM) [µM],Log kw [2],SMILES
4.51,0.43,6.1,Cc1ccc(C(=O)N2c3ccccc3[C@H](N3CCN(Cc4ccccc4)CC3)[C@@H](O)[C@@H]2C)cc1
3.11,0.64,5.53,CC1(C)Oc2ccc(C#N)cc2[C@H](N2CCN(Cc3ccccc3)CC2)[C@H]1O
3.92,5.64,5.47,Cc1ccc(C(=O)O[C@H]2[C@H](C)Nc3ccccc3[C@@H]2N2CCCC2)cc1
3.34,7.98,4.2,Cc1ccc(C(=O)N2c3ccccc3[C@H](N3CCCC3)[C@@H](O)[C@@H]2C)cc1
4.52,3.26,5.38,Cc1ccc(C(=O)N2c3ccccc3[C@H](NCc3ccccc3)[C@@H](O)[C@@H]2C)cc1
4.2,1.96,–,CCN(CC)CCCC(C)N[C@H]1c2ccccc2N(C(=O)c2ccc(C)cc2)[C@@H](C)[C@@H]1O (stereo partly drawn)

# The remaining lines, values behind:
SMILES,logP [1],EC50 (CCRF-CEM) [µM],Log kw [2]
CC(C)(C)OC(=O)CN(Cc1ccccc1)[C@H]1c2cc(C#N)ccc2OC(C)(C)[C@@H]1O,3.76,2.43,–
CN[C@H]1c2cc(C#N)ccc2OC(C)(C)[C@@H]1O,1.24,1430,–
CC1(C)Oc2ccc(C#N)cc2[C@H](NCc2ccccc2)[C@H]1O,3.12,59.1,4.35
CC(C)(C)OC(=O)CN[C@H]1c2cc(C#N)ccc2OC(C)(C)[C@@H]1O,1.79,46.8,–
CCN(CC)CCCC(C)N[C@H]1c2ccccc2N[C@@H](C)[C@@H]1OC(=O)c1ccc(C)cc1 (stereo partly drawn),4.78,0.34,–
